Laboratory results reported in ChEMBL document CHEMBL1123146, “Design, synthesis, and evaluation of omega-iodovinyl- and omega-iodoalkyl-substituted methyl-branched long-chain fatty acids” (J Med Chem, 1985).

Experiments:
Rattus norvegicus [1] = assay: Distribution of radioactivity was measured in blood tissue of unfasted Fischer 344 rats administered intravenously after 15 minutes (radiolabeled with [125I]-; type: ADME, organism-based; settings: in vivo, iv, 0.25 h
Outline: (§1)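 Female Fischer 344 rats, 10–12 weeks old (170–200 g), with food and water ad libitum, five per time point. The radioiodinated fatty acid was dissolved in ethanol, added to 6% BSA at ~40 °C (final 10% ethanol), filtered, and injected into a lateral tail vein (0.5 mL) under ether anesthesia. Blood was taken by cardiac puncture; organs were rinsed, blotted, weighed and gamma-counted against injectate standards. Output is % injected dose/g.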

Rattus norvegicus [2] = assay: Distribution of radioactivity was measured in blood tissue of unfasted Fischer 344 rats administered intravenously after 2 minutes (radiolabeled with [125I]-; type: ADME, organism-based; settings: in vivo, iv; outline: as §1
Rattus norvegicus [3] = assay: Distribution of radioactivity was measured in blood tissue of unfasted Fischer 344 rats administered intravenously after 30 minutes (radiolabeled with [125I]-; type: ADME, organism-based; settings: in vivo, iv, 0.5 h; outline: as §1
Rattus norvegicus [4] = assay: Distribution of radioactivity was measured in blood tissue of unfasted Fischer 344 rats administered intravenously after 5 minutes (radiolabeled with [125I]-; type: ADME, organism-based; settings: in vivo, iv; outline: as §1
Rattus norvegicus [5] = assay: Distribution of radioactivity was measured in blood tissue of unfasted Fischer 344 rats administered intravenously after 60 minutes (radiolabeled with [125I]-; type: ADME, organism-based; settings: in vivo, iv, 1 h; outline: as §1
Rattus norvegicus [6] = assay: Distribution of radioactivity was measured in heart tissue of unfasted Fischer 344 rats administered intravenously after 15 minutes (radiolabeled with [125I]-; type: ADME, organism-based; settings: in vivo, iv, 0.25 h; outline: as §1
Rattus norvegicus [7] = assay: Distribution of radioactivity was measured in heart tissue of unfasted Fischer 344 rats administered intravenously after 2 minutes (radiolabeled with [125I]-; type: ADME, organism-based; settings: in vivo, iv; outline: as §1
Rattus norvegicus [8] = assay: Distribution of radioactivity was measured in heart tissue of unfasted Fischer 344 rats administered intravenously after 30 minutes (radiolabeled with [125I]-; type: ADME, organism-based; settings: in vivo, iv, 0.5 h; outline: as §1
Rattus norvegicus [9] = assay: Distribution of radioactivity was measured in heart tissue of unfasted Fischer 344 rats administered intravenously after 60 minutes (radiolabeled with [125I]-; type: ADME, organism-based; settings: in vivo, iv, 1 h; outline: as §1
Rattus norvegicus [10] = assay: Distribution of radioactivity was measured in kidney tissue of unfasted Fischer 344 rats administered intravenously after 15 minutes (radiolabeled with [125I]-; type: ADME, organism-based; settings: in vivo, iv, 0.25 h; outline: as §1
Rattus norvegicus [11] = assay: Distribution of radioactivity was measured in thyroid tissue of unfasted Fischer 344 rats administered intravenously after 15 minutes (radiolabeled with [125I]-; type: ADME, organism-based, Thyroid gland; settings: in vivo, iv, 0.25 h; outline: as §1
Rattus norvegicus [12] = assay: Distribution of radioactivity was measured in thyroid tissue of unfasted Fischer 344 rats administered intravenously after 2 minutes (radiolabeled with [125I]-; type: ADME, organism-based, Thyroid gland; settings: in vivo, iv; outline: as §1
Rattus norvegicus [13] = assay: Distribution of radioactivity was measured in thyroid tissue of unfasted Fischer 344 rats administered intravenously after 30 minutes (radiolabeled with [125I]-; type: ADME, organism-based, Thyroid gland; settings: in vivo, iv, 0.5 h; outline: as §1
Rattus norvegicus [14] = assay: Distribution of radioactivity was measured in thyroid tissue of unfasted Fischer 344 rats administered intravenously after 5 minutes (radiolabeled with [125I]-; type: ADME, organism-based, Thyroid gland; settings: in vivo, iv; outline: as §1
Rattus norvegicus [15] = assay: Distribution of radioactivity was measured in thyroid tissue of unfasted Fischer 344 rats administered intravenously after 60 minutes (radiolabeled with [125I]-; type: ADME, organism-based, Thyroid gland; settings: in vivo, iv, 1 h
Outline: (§2)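 Female Fischer 344 rats (10-12 weeks, 170-200 g), fed ad libitum before and during the experiment, five per time point. The radioiodinated fatty acid was dissolved in 0.5 mL absolute ethanol, added dropwise to stirred 6% BSA at ~40 °C (final ethanol 10%), filtered at 0.22 µm, and injected in 0.5 mL into a lateral tail vein under ether anesthesia.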

Rattus norvegicus [16] = assay: Mean heart/blood tissue of unfasted Fischer 344 rats administered intravenous after 2 minutes (radiolabeled with [125I]-; type: ADME, organism-based; settings: in vivo; outline: as §2
Rattus norvegicus [17] = assay: Mean heart/blood tissue of unfasted Fischer 344 rats administered intravenous after 30 minutes (radiolabeled with [125I]-; type: ADME, organism-based; settings: in vivo, 0.5 h; outline: as §2
Rattus norvegicus [18] = assay: Mean heart/blood tissue of unfasted Fischer 344 rats administered intravenous after 5 minutes (radiolabeled with [125I]-; type: ADME, organism-based; settings: in vivo; outline: as §2
Rattus norvegicus [19] = assay: Mean heart/blood tissue of unfasted Fischer 344 rats administered intravenous after 60 minutes (radiolabeled with [125I]-; type: ADME, organism-based; settings: other tissue, 1 h; outline: as §2
Rattus norvegicus [20] = assay: Distribution of radioactivity was measured in kidney tissue of unfasted Fischer 344 rats administered intravenously after 2 minutes (radiolabeled with [125I]-; type: ADME, organism-based; settings: in vivo, iv; outline: as §1
Rattus norvegicus [21] = assay: Distribution of radioactivity was measured in kidney tissue of unfasted Fischer 344 rats administered intravenously after 30 minutes (radiolabeled with [125I]-; type: ADME, organism-based; settings: in vivo, iv, 0.5 h; outline: as §1
Rattus norvegicus [22] = assay: Distribution of radioactivity was measured in kidney tissue of unfasted Fischer 344 rats administered intravenously after 5 minutes (radiolabeled with [125I]-; type: ADME, organism-based; settings: in vivo, iv; outline: as §1
Rattus norvegicus [23] = assay: Distribution of radioactivity was measured in kidney tissue of unfasted Fischer 344 rats administered intravenously after 60 minutes (radiolabeled with [125I]-; type: ADME, organism-based; settings: in vivo, iv, 1 h; outline: as §1
Rattus norvegicus [24] = assay: Distribution of radioactivity was measured in liver tissue of unfasted Fischer 344 rats administered intravenously after 15 minutes (radiolabeled with [125I]-; type: ADME, organism-based; settings: in vivo, iv, 0.25 h; outline: as §1
Rattus norvegicus [25] = assay: Distribution of radioactivity was measured in liver tissue of unfasted Fischer 344 rats administered intravenously after 2 minutes (radiolabeled with [125I]-; type: ADME, organism-based; settings: in vivo, iv; outline: as §1
Rattus norvegicus [26] = assay: Distribution of radioactivity was measured in liver tissue of unfasted Fischer 344 rats administered intravenously after 30 minutes (radiolabeled with [125I]-; type: ADME, organism-based; settings: in vivo, iv, 0.5 h; outline: as §1
Rattus norvegicus [27] = assay: Distribution of radioactivity was measured in liver tissue of unfasted Fischer 344 rats administered intravenously after 5 minutes (radiolabeled with [125I]-; type: ADME, organism-based; settings: in vivo, iv; outline: as §1
Rattus norvegicus [28] = assay: Distribution of radioactivity was measured in liver tissue of unfasted Fischer 344 rats administered intravenously after 60 minutes (radiolabeled with [125I]-; type: ADME, organism-based; settings: in vivo, iv, 1 h; outline: as §1
Rattus norvegicus [29] = assay: Distribution of radioactivity was measured in lung tissue of unfasted Fischer 344 rats administered intravenously after 15 minutes (radiolabeled with [125I]-; type: ADME, organism-based; settings: in vivo, iv, 0.25 h; outline: as §1
Rattus norvegicus [30] = assay: Distribution of radioactivity was measured in lung tissue of unfasted Fischer 344 rats administered intravenously after 2 minutes (radiolabeled with [125I]-; type: ADME, organism-based; settings: in vivo, iv; outline: as §1
Rattus norvegicus [31] = assay: Distribution of radioactivity was measured in lung tissue of unfasted Fischer 344 rats administered intravenously after 30 minutes (radiolabeled with [125I]-; type: ADME, organism-based; settings: in vivo, iv, 0.5 h; outline: as §1
Rattus norvegicus [32] = assay: Distribution of radioactivity was measured in lung tissue of unfasted Fischer 344 rats administered intravenously after 5 minutes (radiolabeled with [125I]-; type: ADME, organism-based; settings: in vivo, iv; outline: as §1
Rattus norvegicus [33] = assay: Distribution of radioactivity was measured in lung tissue of unfasted Fischer 344 rats administered intravenously after 60 minutes (radiolabeled with [125I]-; type: ADME, organism-based; settings: in vivo, iv, 1 h; outline: as §1
Rattus norvegicus [34] = species: Rattus norvegicus; assay: Specific activity was determined with radioiodinated iodine-125; type: functional
Rattus norvegicus [35] = assay: Distribution of radioactivity was measured in heart tissue of unfasted Fischer 344 rats administered intravenously after 5 minutes (radiolabeled with [125I]-; type: ADME, organism-based; settings: in vivo, iv; outline: as §1
Rattus norvegicus [36] = assay: Mean heart/blood tissue of unfasted Fischer 344 rats administered intravenous after 15 minutes (radiolabeled with [125I]-; type: ADME, organism-based; settings: in vivo, 0.25 h; outline: as §2
Rattus norvegicus [37] = species: Rattus norvegicus; assay: Specific activity was determined with radioiodinated iodine-123; type: functional

Row | Distribution (Rattus norvegicus [1]) | Distribution (Rattus norvegicus [2]) | Distribution (Rattus norvegicus [3]) | Distribution (Rattus norvegicus [4]) | Distribution (Rattus norvegicus [5]) | Distribution (Rattus norvegicus [6]) | Distribution (Rattus norvegicus [7]) | Distribution (Rattus norvegicus [8]) | Distribution (Rattus norvegicus [9]) | Distribution (Rattus norvegicus [10]) | Distribution (Rattus norvegicus [11]) | Distribution (Rattus norvegicus [12]) | Distribution (Rattus norvegicus [13]) | Distribution (Rattus norvegicus [14]) | Distribution (Rattus norvegicus [15]) | Distribution (Rattus norvegicus [16]) | Distribution (Rattus norvegicus [17]) | Distribution (Rattus norvegicus [18]) | Distribution (Rattus norvegicus [19]) | Distribution (Rattus norvegicus [20]) | Compound | further results
1 | 0.35% | 0.45% | 0.51% | 0.3% | 0.31% | 3% | 4.44% | 3.79% | 3.4% | 0.73% | 15.7% | 7.91% | 21.9% | 8.73% | 43.5% | 9.9% | 7.4% | 12.4% | 10.9% | 0.85% | O=C(O)CCCCCCCCCCCCCCCC/C=C/I | Distribution (Rattus norvegicus [21]): 0.76%; Distribution (Rattus norvegicus [22]): 0.82%; Distribution (Rattus norvegicus [23]): 0.67%; Distribution (Rattus norvegicus [24]): 5.88%; Distribution (Rattus norvegicus [25]): 6.91%; Distribution (Rattus norvegicus [26]): 5.72%; Distribution (Rattus norvegicus [27]): 6.45%; Distribution (Rattus norvegicus [28]): 3.79%; Distribution (Rattus norvegicus [29]): 0.92%; Distribution (Rattus norvegicus [30]): 1.16%; Distribution (Rattus norvegicus [31]): 1%; Distribution (Rattus norvegicus [32]): 0.97%; Distribution (Rattus norvegicus [33]): 0.86%; Specific activity (Rattus norvegicus [34]): 1.77 Ci mM-1; Distribution (Rattus norvegicus [35]): 3.72%; Distribution (Rattus norvegicus [36]): 8.6%; Specific activity (Rattus norvegicus [37]): 2.21 Ci mM-1
2 | 0.41% | 1.05% | 0.59% | 0.67% | 0.37% | 3.47% | 3.93% | 4.12% | 3.08% | 0.66% | 16.9% | 7.21% | 29.4% | 9.49% | 65.4% | 3.7% | 6.9% | 5.6% | 8.3% | 0.95% | CC(CCCCCCCCCCCCCC/C=C/I)CC(=O)O (centres undefined) | Distribution (Rattus norvegicus [21]): 0.71%; Distribution (Rattus norvegicus [22]): 0.92%; Distribution (Rattus norvegicus [23]): 0.67%; Distribution (Rattus norvegicus [24]): 8.44%; Distribution (Rattus norvegicus [25]): 8.32%; Distribution (Rattus norvegicus [26]): 5.97%; Distribution (Rattus norvegicus [27]): 7.81%; Distribution (Rattus norvegicus [28]): 4.73%; Distribution (Rattus norvegicus [29]): 0.83%; Distribution (Rattus norvegicus [30]): 1.42%; Distribution (Rattus norvegicus [31]): 0.89%; Distribution (Rattus norvegicus [32]): 1.18%; Distribution (Rattus norvegicus [33]): 0.73%; Specific activity (Rattus norvegicus [34]): 7.08 Ci mM-1; Distribution (Rattus norvegicus [35]): 3.74%; Distribution (Rattus norvegicus [36]): 7.4%; Specific activity (Rattus norvegicus [37]): 4.98 Ci mM-1
